From PubChem BioAssay
A selection: hits, their analogues and other compounds. The true share with any hit is near 1.6%.
TRAIL sens C8 – sensitizes caspase-8 expressing cells to TRAIL; NB7+C8 cells + TRAIL, ATPlite viability luminescence; inhibition (viability loss, TRAIL sensitization), % at 10 µM; actives 1% (n = 360,000); AID 624354;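 active = compounds causing at least 50% loss of cell viability in the single-dose screen, relative to plate controls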
FLuc act counter – firefly luciferase counter-screen for stimulation assays | P08659 | ATPlite luciferase biochemical, luminescence, 10 min; 0 = ATP-free wells, 1 = DMSO control | activation factor at 10 µM | 200,000 tested, under 10 active | AID 1027;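 active = luciferase activation factor, scaled between plate controls, of at least 2 with compound at 10 µM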
Target sequence (P08659 whole entry, looked up): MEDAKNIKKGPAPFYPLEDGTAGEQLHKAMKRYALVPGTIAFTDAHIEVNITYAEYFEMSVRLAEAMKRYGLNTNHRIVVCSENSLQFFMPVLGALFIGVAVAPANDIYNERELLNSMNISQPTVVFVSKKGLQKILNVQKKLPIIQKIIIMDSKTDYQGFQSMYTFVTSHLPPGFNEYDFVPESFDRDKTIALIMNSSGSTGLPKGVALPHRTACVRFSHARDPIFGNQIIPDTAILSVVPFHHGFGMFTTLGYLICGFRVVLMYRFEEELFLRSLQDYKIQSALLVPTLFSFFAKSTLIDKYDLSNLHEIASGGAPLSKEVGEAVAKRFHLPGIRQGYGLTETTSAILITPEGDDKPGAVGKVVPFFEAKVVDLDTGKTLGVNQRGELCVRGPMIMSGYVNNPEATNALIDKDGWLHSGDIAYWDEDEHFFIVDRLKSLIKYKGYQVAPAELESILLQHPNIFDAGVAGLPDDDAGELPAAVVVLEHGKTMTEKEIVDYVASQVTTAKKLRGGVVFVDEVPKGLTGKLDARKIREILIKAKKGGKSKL
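Material: Luciferase/luciferin reagent mix; Doses: test compounds dosed from 2 mM stocks in 100% DMSO; Schedule: 10 min incubation after luciferase reagent addition, room temperature; Measured by: luminescence from luciferase reaction; Read-out: luminescence gain marking luciferase activators.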
FLuc inh counter – Photinus pyralis luciferase inhibition counter-screen. ATPLite firefly luciferase biochemical luminescence, 10 min. actives 1.5% (n = 200,000). inhibition, % at 10 µM. P08659;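 active = inhibition above about 50% when tested at 10 µM, limit read from the data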
Platelet DG rel – platelet dense granule release activity | human platelet-rich plasma, SFLLRN dense granule ATP release, luminescence | inhibition, %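 (compounds screened at 7.5 µM in platelet-rich plasma)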 | actives 0.22% (n = 300,000);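 active = mean replicate score, as percent of positive control, at or above 50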
PPC-1+TRAIL kill – PPC-1 cancer cell killing with TRAIL present; PPC-1 cells + TRAIL, ATPLite viability luminescence; cell killing (% activity), % at 4 µM or 5 µM; actives 0.41% (n = 220,000);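 active = cell killing above 50% in the first pass at 4 µM, then a duplicate retest at 5 µM averaging 50% or more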;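 note: plate controls were cells with TRAIL plus DMSO for no effect and medium-only wells lacking cells for full effect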
* hit, by the source's call; x = not tested or not shown.

SMILES | TRAIL sens C8 | FLuc act counter | FLuc inh counter | Platelet DG rel | PPC-1+TRAIL kill
Cc1ccc(N(CCC#N)C(=O)CCl)cc1C | 86.6* | 1 | -1.5 | -2.8 | 3.1
COc1ccc(S(=O)(=O)N(C)CC(=O)N2CCCCCC2)cc1 | -14.5 | x | x | 3.3 | x
CCc1c(C)c2c(C)nn(-c3ccccc3)c2[nH]c1=O | 4.8 | 1.1 | -10.1 | -9.5 | -5.5
Cc1ccccc1OCC(=O)Nc1nc2ccccc2[nH]1 | -2.3 | 0.2 | 83.7* | -5.9 | 44.3
CC1=C(C(=O)N2CCCCCC2)CC(CC(=O)NCCCN(C)C)C(=O)N1CCCN1CCCC1=O (stereo not drawn) | 8.1 | x | x | x | x
Fc1ccccc1/C=C/c1ccc2ccccc2n1 | 77.0* | 0.1 | 87.3* | 41.9 | 39.1
Cn1c(-c2ccccc2)cc(=O)cc1-c1ccccc1 | 5.2 | x | x | x | x
CC(C)(C)c1ccc(C(=O)CS(=O)(=O)c2ccccc2)cc1 | 10.9 | 0.5 | 54.2* | -2.8 | 12.7
C/C(=N\NC(=O)c1ccc(Cl)cc1)c1cccc(NC(=O)c2cccnc2)c1 | 41.3 | 0.4 | 63.2* | -5.9 | 29.6
N#Cc1ccc(-c2nc3c4ccccc4ccn3c2Cc2cccc(Cl)c2)cc1 | 6.7 | x | x | x | x
CCn1ncc(/C=C/C(=O)c2ccccc2)c1C | 29.4 | 0.2 | 81.8* | 20.7 | 49.9
COCCOC(=O)c1[nH]c2c(c1C)C(=O)C(C(=O)OC)C(C)C2 (stereo not drawn) | 29.0 | 0.5 | 54.4* | 1.4 | 31.3
Cc1cc(=O)n2nc(N3CCCC(C(=O)NC(C)c4ccccc4)C3)sc2n1 (stereo not drawn) | 0.7 | 1 | -4.0 | 0.6 | 4.0
O=C(COc1ccc(C(F)(F)F)cc1[N+](=O)[O-])Nc1cccc(C(F)(F)F)c1 | 8.0 | 1.1 | -5.1 | -10.2 | 51.9*
COc1cccc(CNC(=O)[C@@H]2CCCN2C(=O)[C@H]2CCCCN2C(=O)c2c(F)cccc2F)c1 | -10.5 | x | x | x | x
CCNC(=S)Nc1ccc(-c2nc3ccccc3[nH]2)cc1 | 24.1 | 0.5 | 51.3* | 13.8 | 8.0
Cc1ccc(-c2nc(N/N=C/c3ccccc3[N+](=O)[O-])c3ccccc3n2)cc1 | 89.0* | 0.4 | 63.7* | 26.1 | 30.8
CCCc1nn(C)c(C(=O)Nc2cccc(Cl)c2)c1Cl | -2.5 | 1 | 0.7 | 8.6 | 50.7*
COc1ccc(C(=O)N2CCC(C)(C(=O)NS(=O)(=O)C3CC3)C2)cc1 (stereo not drawn) | -9.1 | x | x | x | x
O=C(/C=C/c1ccc([N+](=O)[O-])cc1)Nc1ncc([N+](=O)[O-])s1 | 59.5* | 0.4 | 60.9* | x | 17.8
CCN(CC(=O)Nc1ccc2c(c1)OCCO2)C(=O)/C=C/c1cccc(OC)c1OC | -5.6 | x | x | 0.2 | x
CC(O)(c1ccc(F)c(F)c1)c1nc(-c2cc(F)cc(F)c2)cs1 (stereo not drawn) | 8.5 | x | x | x | x
O=C(Nc1cccc(Cl)c1)Nc1ccccc1C(=O)O | 22.3 | x | x | 75.5* | 21.3
COC(=O)Cc1ccc(NC(=S)N2CCCCC2C)cc1 (stereo not drawn) | 36.8 | 0.2 | 82.9* | -1.3 | 7.2
CC(=O)Nc1nc(=O)c2ccccc2s1 | -6.7 | 1 | 1.4 | 11.0 | 1.7
SMILES | TRAIL sens C8 | FLuc act counter | FLuc inh counter | Platelet DG rel | PPC-1+TRAIL kill
O=C(O/N=C1\CCCc2ccccc21)C1CC1 | -5.3 | 0.9 | 10.6 | -0.9 | 0.0
O=C(O/N=C1/CCCc2occc21)c1ccccc1 | 13.0 | 0.3 | 69.8* | 0.4 | 1.0
CCN(CC)c1ccc(C=Nc2ccccc2C)c(O)c1 | 24.2 | 0.5 | 53.4* | 6.9 | 16.0
CCOc1ccc(N=C2NN=C(c3cc(C)n(CC4CCCO4)c3C)CS2)cc1 (stereo not drawn) | -14.8 | 1 | 1.5 | 3.9 | -2.8
Cc1ccc(O)c(N=NC2=C(O)CC(C)(C)CC2=O)c1 | 62.9* | 0.4 | 62.2* | 24.2 | 46.8
Cn1c(-c2ncc(F)cc2F)cc2onc(-c3c(F)cccc3Cl)c2c1=O | 7.1 | x | x | x | x
CC(C)(C)NC(=O)c1ccc2c(c1)CCO2 | 10.2 | x | x | 0.2 | 10.3
O=C(Cc1ccccc1)NNC(=O)Nc1ccc(Cl)c(Cl)c1 | -5.2 | 1 | -4.4 | -4.0 | 2.4
Cn1cnc([N+](=O)[O-])c1Sc1nc(N)nc2c1ncn2C1CC(O)C(CO)O1 (stereo not drawn) | 71.8* | x | x | x | x
Cc1cc(NC(=O)c2csc([C@@H]3O[C@H](CO)[C@H](O)[C@H](O)[C@H]3O)n2)n(C)n1 | 4.4 | x | x | x | x
C[C@H]1CCCCO[C@H](CN(C)C(=O)C2CCCCC2)[C@@H](C)CN([C@@H](C)CO)C(=O)c2cc(NC(=O)NC3CCCCC3)ccc2O1 | 8.1 | x | x | x | x
O=C(Nc1ccc2ccccc2c1)c1onc2c1CCCC2 | 26.3 | 0.7 | 28.5 | 1.3 | -12.1
CN(Cc1ccc(Cl)cc1)C(CCc1ccccc1)C(=O)NC1CCCCC1 (stereo not drawn) | 0.9 | x | x | x | x
Nc1[nH]c(C(=O)c2ccccc2)c(-c2ccc(Cl)cc2Cl)c1C(=O)NCCc1c[nH]c2ccccc12 | -7.8 | x | x | x | x
Cn1c(-c2ccccc2)cc2onc(-c3ccccc3)c2c1=O | 80.8* | x | x | x | x
Cc1ccc(OC(=O)Nc2ccccc2)cc1 | 21.1 | 0.5 | 51.0* | 7.7 | 22.1
CCCCNC(=O)c1c(N)[nH]c(C(=O)c2ccccc2)c1-c1ccccn1 | -6.5 | x | x | x | x
Cc1ccc(C)c(Nc2nc(N)c3ccccc3n2)c1 | 35.4 | 0.3 | 65.9* | 13.6 | 24.3
O=C(/C=C/c1cccs1)N1CCc2ccccc21 | 55.5* | 0.1 | 92.0* | 20.9 | 58.4*
Cc1ccc(C(=O)COC(=O)c2cc(=O)[nH]c3ccccc23)cc1 | 33.8 | 0.6 | 35.3 | -1.2 | 18.6
Cc1cc(/C=C(\C#N)C(=O)O)c(C)n1C1CC1 | -3.1 | 1 | 3.9 | 3.1 | 6.6
CCCCC(=O)OCC(=O)c1ccc(OCC)cc1 | 0.0 | 0.5 | 52.9* | -5.4 | 26.5
Cc1cc(C)cc(C(=O)O/N=C(\N)c2ccc(Br)cc2)c1 | 90.0* | 1 | -0.7 | 5.7 | -0.1
Cc1nnc(SCC(=O)Nc2ccccc2NC(=O)CSc2nnc(C)s2)s1 | 3.8 | 1.1 | -5.4 | -0.3 | 23.8
COC(=O)c1cccc(NC(=O)c2onc3c2CCCC3)c1 | 29.3 | 0.4 | 62.3* | -2.2 | 32.2
SMILES | TRAIL sens C8 | FLuc act counter | FLuc inh counter | Platelet DG rel | PPC-1+TRAIL kill
Cc1nnc(SCC(=O)Nc2ccc(-c3nc4ccccc4s3)cc2)s1 | 66.7* | 0.2 | 79.8* | 11.1 | 21.8
CCc1cc2c(CN3CCN(CCO)CC3)cc(=O)oc2cc1O | -18.1 | 1 | 0.3 | -0.6 | 52.0*
c1ccc(C2=NNC(=NC3CC3)SC2)cc1 | 17.3 | 0.4 | 62.1* | 31.5 | 32.7
COc1ccc(C(C)(O)c2nc(-c3ccc(N(C)C)cc3)cs2)cc1 (stereo not drawn) | 8.0 | x | x | x | x
Cc1cc(-c2ccccc2)nc(N/N=C/c2ccc(O)cc2)n1 | 76.7* | x | x | x | x
CCCCCOC(=O)c1[nH]c2c(c1C)C(=O)C(C(=O)OC)C(C)C2 (stereo not drawn) | 22.8 | 1 | 3.9 | 3.4 | 7.7
CC(C)C(=O)N1CCC1(C)C(=O)NCc1ccc(F)cc1Cl (stereo not drawn) | -12.4 | x | x | x | x
CCOC(=O)C1(C)CCCN(C(=O)c2ccc(OC)cc2OC)C1 (stereo not drawn) | 1.1 | x | x | x | x
O=C(Nc1c2c(nn1-c1ccccc1)CS(=O)(=O)C2)c1ccc(Br)o1 | 2.7 | x | x | x | x
Cc1ccccc1OCC(=O)Nc1cccc(C(=O)O)c1 | 37.4 | 0.4 | 59.3* | 6.3 | 35.0
Cc1ccc(C(=O)/C=C2\NCCNC2=O)cc1 | 29.6 | 0.3 | 66.7* | 0.2 | 30.8
Cc1ccccc1Nc1c(-c2ccc(N3CCOCC3)cc2)nc2ncccn12 | -11.7 | 0.4 | 59.0* | 8.6 | 33.0
